From ChEMBL document CHEMBL4732168, “Dihydroquinazolines enhance 20S proteasome activity and induce degradation of α-synuclein, an intrinsically disordered protein associated with neurodegeneration” (Bioorg Med Chem Lett, 2021) come the findings set out here.

Common to all, as to type: protein-complex assay
The target in experiment [1] is T1, 20S proteasome (Homo sapiens) (UniProt P49721+P20618+P28074+P28062+P28065+P28072+P25786+P25787+P25788+P25789+P28066+P60900+O14818+Q8TAA3+P40306+A5LHX3+P49720+P28070+Q99436). As to the kind of experiment: Activation of human 20S proteosome assessed as increase in 7-amino-4-methylcoumarin release at 30 uM using mixture of chymotrypsin-like Suc-LLVY-AMC, trypsin-like Boc-LRR-AMC and caspase-like Z-LLE-AM fluorogenic peptides as substrates preincubated for 15 mins followed by substrate mixture addition and measured for 1 hr by fluorescence assay relative to control. The settings on record: filed as activator, time 75.0 min. The procedure, abridged: (§1)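 Purified human 20S proteasome pre-incubated 15 min at 37°C with compound (3, 10 or 30 μM) or DMSO vehicle. Substrate mix then added: Suc-LLVY-AMC, Boc-LRR-AMC and Z-LLE-AMC, 13.3 μM each. AMC fluorescence followed over 1 h. Fold increase in activity calculated against untreated 20S.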

Experiment [2] deals with T1, 20S proteasome (Homo sapiens). The experiment in a line: Activation of human 20S proteosome assessed as concentration required to cause double the proteosome activity using trypsin-like Boc-LRR-AMC fluorogenic peptide as substrate. Particulars: filed as activator. The gist of the method: (§2)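 Human 20S proteasome activity measured by AMC fluorescence over time. Each fluorogenic substrate (CT-L Suc-LLVY-AMC, Tryp-L Boc-LRR-AMC, Casp-L Z-LLE-AMC) tested alone and as an equal-amount mixture. Six-point compound titration, 1.25–40 μM, run in triplicate. AC200, the concentration that doubles 20S activity, derived from the concentration-response curves.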

For experiment [3] the target is unchanged. As to the kind of experiment: Activation of human 20S proteosome assessed as fold increase in proteosome activity at 2.8 uM using caspase-like Z-LLE-AM fluorogenic peptide as substrate by fluorescence assay relative to control. Particulars: filed as activator.
Experiment [4] has the same target. The experiment in a line: Activation of human 20S proteosome assessed as concentration required to cause double the proteosome activity using chymotrypsin-like Suc-LLVY-AMC fluorogenic peptide as substrate. The settings on record: filed as activator. The gist of the method: as §2
For experiment [5] the target is unchanged. As to the kind of experiment: Induction of human 20S proteosome mediated human alpha-synuclein degradation. The settings on record: filed as activator, dose 0.5-10 µM. The gist of the method:
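Compound pre-incubated with purified human 20S proteasome. Pure human α-synuclein then added and the mix incubated 4 h. Digests resolved and silver stained. α-Synuclein bands quantified using 20S proteasome subunits as loading control, n=3.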

For experiment [6] the target is unchanged. As to the kind of experiment: Activation of human 20S proteosome assessed as concentration required to cause double the proteosome activity using caspase-like Z-LLE-AM fluorogenic peptide as substrate. The settings on record: filed as activator. The procedure, abridged: as §2
Experiment [7] has the same target. As to the kind of experiment: Activation of human 20S proteosome assessed as fold increase in proteosome activity at 1.3 uM using mixture of chymotrypsin-like Suc-LLVY-AMC, trypsin-like Boc-LRR-AMC and caspase-like Z-LLE-AM fluorogenic peptides as substrates by fluorescence assay relative to control. Particulars: filed as activator.
Experiment [8] has the same target. The experiment in a line: Activation of human 20S proteosome assessed as concentration required to cause double the proteosome activity using chymotrypsin-like Suc-LLVY-AMC, trypsin-like Boc-LRR-AMC and caspase-like Z-LLE-AM fluorogenic peptides as substrates. Particulars: filed as activator. The procedure, abridged:
as §2

Experiment [9] shares this target. The experiment in a line: Activation of human 20S proteosome assessed as fold increase in proteosome activity at 1.7 uM using trypsin-like Boc-LRR-AMC fluorogenic peptide as substrate by fluorescence assay relative to control. The settings on record: filed as activator.
Experiment [10] shares this target. The experiment in a line: Activation of human 20S proteosome assessed as fold increase in proteosome activity at 10.5 uM using chymotrypsin-like Suc-LLVY-AMC fluorogenic peptide as substrate by fluorescence assay relative to control. Particulars: filed as activator.
The target is the same in experiment [11]. The experiment in a line: Activation of human 20S proteosome assessed as increase in 7-amino-4-methylcoumarin release at 3 uM using mixture of chymotrypsin-like Suc-LLVY-AMC, trypsin-like Boc-LRR-AMC and caspase-like Z-LLE-AM fluorogenic peptides as substrates preincubated for 15 mins followed by substrate mixture addition and measured for 1 hr by fluorescence assay relative to control. Particulars: filed as activator, time 75.0 min. The gist of the method: as §1

Experiment [12] has the same target. As to the kind of experiment: Activation of human 20S proteosome assessed as fold increase in proteosome activity at 12.9 uM using chymotrypsin-like Suc-LLVY-AMC fluorogenic peptide as substrate by fluorescence assay relative to control. Particulars: filed as activator.
Experiment [13] has the same target. The experiment in a line: Activation of human 20S proteosome assessed as fold increase in proteosome activity at 5.6 uM using caspase-like Z-LLE-AM fluorogenic peptide as substrate by fluorescence assay relative to control. Particulars: filed as activator.
Experiment [14] shares this target. As to the kind of experiment: Activation of human 20S proteosome assessed as fold increase in proteosome activity at 2 uM using mixture of chymotrypsin-like Suc-LLVY-AMC, trypsin-like Boc-LRR-AMC and caspase-like Z-LLE-AM fluorogenic peptides as substrates by fluorescence assay relative to control. The settings on record: filed as activator.
Experiment [15] has the same target. As to the kind of experiment: Activation of human 20S proteosome assessed as fold increase in proteosome activity at 5 uM using trypsin-like Boc-LRR-AMC fluorogenic peptide as substrate by fluorescence assay relative to control. Particulars: filed as activator.
Experiment [16] shares this target. The experiment in a line: Activation of human 20S proteosome assessed as fold increase in proteosome activity at 2.3 uM using mixture of chymotrypsin-like Suc-LLVY-AMC, trypsin-like Boc-LRR-AMC and caspase-like Z-LLE-AM fluorogenic peptides as substrates by fluorescence assay relative to control. Particulars: filed as activator.
Experiment [17] shares this target. The experiment in a line: Activation of human 20S proteosome assessed as fold increase in proteosome activity at 5.8 uM using caspase-like Z-LLE-AM fluorogenic peptide as substrate by fluorescence assay relative to control. Particulars: filed as activator.
Experiment [18] shares this target. As to the kind of experiment: Activation of human 20S proteosome assessed as fold increase in proteosome activity at 2.5 uM using trypsin-like Boc-LRR-AMC fluorogenic peptide as substrate by fluorescence assay relative to control. The settings on record: filed as activator.
For experiment [19] the target is unchanged. The experiment in a line: Activation of human 20S proteosome assessed as fold increase in proteosome activity at 8.1 uM using chymotrypsin-like Suc-LLVY-AMC fluorogenic peptide as substrate by fluorescence assay relative to control. The settings on record: filed as activator.

Consider `COc1ccc2c(c1)N=C(c1ccccc1)N(CC1CCCCC1)C2c1ccccc1` (configuration not stated), for which the fold change (FC) in experiment [1] was 8.2.
Turning to `CCCCCC1=Nc2cc(OC)ccc2C(c2ccccc2)N1Cc1ccccc1` (configuration not stated), the fold change (FC) in experiment [1] amounted to 2.8.
Same read-out and setting: in the case of `COc1ccc2c(c1)N=C(c1ccccc1)N(Cc1ccccn1)C2c1ccccc1` (configuration not stated) it was 2; in that of `COc1ccc2c(c1)N=C(c1ccccc1)N(c1cccnc1)C2c1ccccc1` (configuration not stated), 5.9; in that of `COc1ccc2c(c1)N=C(C1CCCCC1)N(Cc1ccccc1)C2c1ccccc1` (configuration not stated), 6.5.
On to `COc1ccc2c(c1)N=C(c1ccccc1)N(CC#N)C2c1ccccc1` (configuration not stated), for which the fold change (FC) in experiment [1] came out at 2.7.
Turning to `COc1ccc2c(c1)N=C(c1ccccc1)N(CC1CCN(C)CC1)C2c1ccccc1` (configuration not stated), the fold change (FC) in experiment [1] is 1.2.
The same measure, in the same setting: in the case of `COc1ccc2c(c1)N=C(c1ccccc1)N(c1ccccn1)C2c1ccccc1` (configuration not stated) it was 6.9; in that of `COc1ccc2c(c1)N=C(C1CC1)N(Cc1ccccc1)C2c1ccccc1` (configuration not stated), 2.7; in that of `COc1ccc2c(c1)N=C(c1ccccc1)N(CCc1ccccn1)C2c1ccccc1` (configuration not stated), 2.8.
The same measure, in the same setting: in the case of `COc1ccc2c(c1)N=C(C(C)C)N(Cc1ccccc1)C2c1ccccc1` (configuration not stated) it was 2.3.
Turning to `COc1ccc2c(c1)N=C(c1ccccc1)N(C1CCN(Cc3ccccc3)CC1)C2c1ccccc1` (configuration not stated), the AC200 in experiment [2] was determined as 1.7 µM; in [4], 10.5 µM; in [6], 2.8 µM; in [8], 1.3 µM. The fold change (FC) in [3] stood at 10.6; in [1], 7; in experiment [7] it was 5.5; in [9], 8.7; in [10], 3.8. Also, the figures for the Activity result in experiment [5] and in [11] were “Dose-dependent effect” and > 200%, respectively.
For the compound `COc1ccc2c(c1)N=C(c1ccccc1)N(Cc1ccccc1)C2c1ccccc1` (configuration not stated), the AC200 in [2] was found to be 5 µM; in experiment [4], 12.9 µM; in [6], 5.6 µM; in experiment [8], 2 µM. The fold change (FC) in experiment [1] came out at 7.9; in experiment [12] it was 5.6; in [13], 13.4; in experiment [14], 10.1; in experiment [15], 11.7. Besides, the Activity in [11] was > 200%.
`COc1ccc2c(c1)N=C(c1ccccc1)N(c1ccccc1)C2c1ccccc1` (configuration not stated): the AC200 in experiment [2] came to 2.5 µM; in experiment [4] it was 8.1 µM; in experiment [6], 5.8 µM; in [8], 2.3 µM. Moreover, the fold change (FC) in experiment [1] worked out at 9.5; in [16] it was 11.1; in experiment [17], 15.3; in experiment [18], 15; in experiment [19], 6.7. In addition, in experiment [11], the Activity was > 200%.
As for `COc1ccc2c(c1)N=C(c1ccccc1)N(C1CCCCC1)C2c1ccccc1` (configuration not stated), in experiment [1], the fold change (FC) came to 6.7.
`C=CCN1C(c2ccccc2)=Nc2cc(OC)ccc2C1c1ccccc1` (configuration not stated): in experiment [1], the fold change (FC) was 2.3.
Consider `CCCCCCN1C(c2ccccc2)=Nc2cc(OC)ccc2C1c1ccccc1` (configuration not stated), for which the fold change (FC) in experiment [1] was found to be 1.6.
In the case of `CCCCCc1ccc2c(c1)N=C(c1ccccc1)N(Cc1ccccc1)C2c1ccccc1` (configuration not stated), the fold change (FC) in experiment [1] is 2.8.
For the compound `COc1ccc2c(c1)N=C(C)N(Cc1ccccc1)C2c1ccccc1` (configuration not stated), in [1], the fold change (FC) was 1.8.
The same measure, in the same setting: in the case of `c1ccc(CN2C(c3ccccc3)=Nc3ccccc3C2c2ccccc2)cc1` (configuration not stated) it was 4; in that of `Cc1ccc2c(c1)N=C(c1ccccc1)N(Cc1ccccc1)C2c1ccccc1` (configuration not stated), 8.1.
On the same count and under the same terms, in the case of `COc1ccc2c(c1)N=C(c1ccccc1)N(CC1CCOCC1)C2c1ccccc1` (configuration not stated) it was 1.6; in that of `COc1ccc2c(c1)N=C(c1ccccc1)N(C1CCN(C)CC1)C2c1ccccc1` (configuration not stated), 1; in that of `COc1ccc2c(c1)N=C(c1ccccc1)N(c1cccc3cccnc13)C2c1ccccc1` (configuration not stated), 5.3.
